Source: ChEMBL document CHEMBL4130549, “Synthesis and bioactivities study of new antibacterial peptide mimics: The dialkyl cationic amphiphiles” (Eur J Med Chem, 2018)
The source made the active and inactive calls. No cut-off for these calls is given here.

Assays:
[1] = Hemolytic activity in sheep RBC after 1 hr; assay type: ADME, cell-based, Ovis aries, Erythrocyte; conditions: sheep red blood cells (erythrocytes)
How it was run: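 Sheep RBCs suspended at 5% in PBS; 150 µL added to 50 µL compound dilutions (5120 to 10 µg/mL series). Incubated 1 h at 37 °C, then centrifuged; supernatant absorbance read at 540 nm. Lysis (%) = (A−A0)/(Atotal−A0)×100, with untreated 5% RBC as A0 and 0.1% Triton X-100 as total.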

[2] = test system: Staphylococcus aureus; assay: Antibacterial activity against methicillin-resistant Staphylococcus aureus isolate M2 after 16 to 20 hrs by broth microdilution method; assay type: functional
How it was run: (§1)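 CLSI broth microdilution in cation-adjusted Mueller-Hinton broth. A 4-6 h culture was diluted to about 10⁶ CFU/mL and mixed 1:1 with twofold compound dilutions (256–0.5 µg/mL before mixing) prepared from aqueous stocks. Plates were incubated at 37 °C for 16-20 h. Each concentration was tested in duplicate, and the experiment was repeated at least twice.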

[3] = test system: Enterococcus faecalis; assay: Antibacterial activity against Enterococcus faecalis after 16 to 20 hrs by broth microdilution method; assay type: functional
How it was run: (§2)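 Broth microdilution per CLSI in cation-adjusted Mueller-Hinton broth; 4-6 h cultures (~10⁸ CFU/mL) diluted to ~10⁶ CFU/mL and mixed 1:1 with twofold dilutions of water-dissolved compound (256 to 0.5 µg/mL). Incubated 16-20 h at 37 °C; MIC read visually. Each concentration run in duplicate, whole experiment repeated at least twice. MRSA, KPC and NDM-1 strains were clinical isolates.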

[4] = test system: Staphylococcus aureus; assay: Antibacterial activity against methicillin-resistant Staphylococcus aureus isolate M5 after 16 to 20 hrs by broth microdilution method; assay type: functional; how it was run: as §1
[5] = test system: Escherichia coli; assay: Induction of inner membrane permeabilization in Escherichia coli ATCC 25922 at 20 ug/ml measured every 2 mins for 12 mins by propidium iodide staining based fluorescence assay; assay type: functional, organism-based
How it was run: (§3)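 Mid-log cells (~10^8 CFU/mL) pre-incubated with propidium iodide (10 µM, 50 µL), 30 min for S. aureus and 40 min for E. coli. Fluorescence (ex 535/em 617 nm) read for 8 min, then compound added to 20 µg/mL final and monitored every 2 min for 12 min. Water-treated control.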

[6] = test system: Staphylococcus aureus; assay: Antibacterial activity against methicillin-resistant Staphylococcus aureus isolate M10 after 16 to 20 hrs by broth microdilution method; assay type: functional; how it was run: as §1
[7] = test system: Staphylococcus aureus; assay: Antibacterial activity against methicillin-resistant Staphylococcus aureus isolate M6 after 16 to 20 hrs by broth microdilution method; assay type: functional; how it was run: as §1
[8] = test system: Staphylococcus aureus; assay: Induction of cytoplasmic membrane depolarization in Staphylococcus aureus ATCC 29213 at 20 ug/ml measured every 2 mins for 12 mins by diSC35 staining based fluorescence assay; assay type: functional, organism-based
How it was run: (§4)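 Mid-log cells (4–6 h) pelleted, washed and resuspended (~10^8 CFU/mL) in PBS for S. aureus, or in 5 mM HEPES, 5 mM glucose and 100 mM KCl (1:1:1) for E. coli. Preloaded with diSC35 (10 µM, 50 µL), 30 min for S. aureus and 40 min plus EDTA (200 µM, 50 µL) for E. coli. Baseline read 8 min (ex 622/em 670 nm), then compound added to 20 µg/mL final and read every 2 min for 12 min. Water control.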

[9] = test system: Staphylococcus aureus; assay: Antibacterial activity against methicillin-resistant Staphylococcus aureus isolate M7 after 16 to 20 hrs by broth microdilution method; assay type: functional; how it was run: as §1
[10] = test system: Staphylococcus aureus; assay: Antibacterial activity against methicillin-resistant Staphylococcus aureus after 16 to 20 hrs by broth microdilution method; assay type: functional; how it was run: as §1
[11] = test system: Escherichia coli; assay: Antibacterial activity against Escherichia coli ATCC 25922 after 16 to 20 hrs by broth microdilution method; assay type: functional; how it was run: as §2
[12] = test system: Staphylococcus aureus; assay: Antibacterial activity against methicillin-resistant Staphylococcus aureus isolate M3 after 16 to 20 hrs by broth microdilution method; assay type: functional; how it was run: as §1
[13] = test system: Staphylococcus aureus; assay: Antibacterial activity against Staphylococcus aureus ATCC 29213 after 16 to 20 hrs by broth microdilution method; assay type: functional; how it was run: as §1
[14] = test system: Staphylococcus aureus; assay: Antibacterial activity against methicillin-resistant Staphylococcus aureus isolate M9 after 16 to 20 hrs by broth microdilution method; assay type: functional; how it was run: as §1
[15] = test system: Escherichia coli; assay: Induction of outer membrane permeabilization in Escherichia coli ATCC 25922 at 20 ug/ml measured every 2 mins for 12 mins by NPN staining based fluorescence assay; assay type: functional, organism-based
How it was run: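 Mid-log E. coli (~10^8 CFU/mL) in black plates pre-incubated about 40 min with NPN (10 µM, 50 µL). Baseline read 8 min (ex 350/em 420 nm), then compound added to 20 µg/mL final and fluorescence followed every 2 min for 12 min. Water-treated control.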

[16] = test system: Salmonella enterica; assay: Antibacterial activity against Salmonella enterica after 16 to 20 hrs by broth microdilution method; assay type: functional; how it was run: as §2
[17] = test system: Staphylococcus aureus; assay: Antibacterial activity against methicillin-resistant Staphylococcus aureus isolate M4 after 16 to 20 hrs by broth microdilution method; assay type: functional; how it was run: as §1
[18] = test system: Staphylococcus aureus; assay: Induction of inner membrane permeabilization in Staphylococcus aureus ATCC 29213 at 20 ug/ml measured every 2 mins for 12 mins by propidium iodide staining based fluorescence assay; assay type: functional, organism-based; how it was run: as §3
[19] = test system: Staphylococcus aureus; assay: Antibacterial activity against methicillin-resistant Staphylococcus aureus isolate M1 after 16 to 20 hrs by broth microdilution method; assay type: functional; how it was run: as §1
[20] = test system: Escherichia coli; assay: Induction of cytoplasmic membrane depolarization in Escherichia coli ATCC 25922 at 20 ug/ml measured every 2 mins for 12 mins by diSC35 staining based fluorescence assay; assay type: functional, organism-based; how it was run: as §4
[21] = test system: Staphylococcus aureus; assay: Antibacterial activity against methicillin-resistant Staphylococcus aureus isolate M8 after 16 to 20 hrs by broth microdilution method; assay type: functional; how it was run: as §1

Row | SMILES | HC50 at 1 h [1] [µg/mL] | MIC [2] [µg/mL] | MIC [3] [µg/mL] | MIC [4] [µg/mL] | Activity [5] | MIC [6] [µg/mL] | MIC [7] [µg/mL] | Activity [8] | MIC [9] [µg/mL] | MIC [10] [µg/mL] | MIC [11] [µg/mL] | MIC [12] [µg/mL] | MIC [13] [µg/mL] | MIC [14] [µg/mL] | Activity [15] | MIC [16] [µg/mL] | MIC [17] [µg/mL] | Activity [18] | MIC [19] [µg/mL] | Activity [20] | other results
1 | CCCCCCCCCCN(CCCCCCCCCC)C(=O)[C@H](N)CO.Cl | > 1000 | 32 | 32 | 32 | Active | 32 | 32 | Active | 32 | 32 | > 128 | 32 | 16 | 32 | Active | > 128 | 32 | Active | 32 | Active | MIC [21]: 32 µg/mL
2 | CCCCN(CCCC)C(=O)[C@@H](N)CCCCN.Cl.Cl | 743 |  | 128 |  | Active |  |  | Active |  |  | > 128 |  | > 128 |  | Active | 128 |  | Active |  | Active | 
3 | CCCCCN(CCCCC)C(=O)[C@@H](N)CCCCN.Cl.Cl | 576 |  | 128 |  | Active |  |  | Active |  |  | 128 |  | 128 |  | Active | 128 |  | Active |  | Active | 
4 | CCCCCCCCN(CCCCCCCC)C(=O)[C@@H](N)Cc1ccccc1.Cl | > 1000 | 16 | 128 | 32 | Active | 32 | 32 | Active | 16 | 32 | > 128 | 16 | 8 | 32 | Active | > 128 | 16 | Active | 32 | Active | MIC [21]: 32 µg/mL
5 | CCCCCCCCCCN(CCCCCCCCCC)C(=O)[C@@H](N)CO.Cl | > 1000 | 4 | 8 | 16 | Active | 16 | 8 | Active | 8 | 16 | > 128 | 4 | 8 | 16 | Active | > 128 | 4 | Active | 16 | Active | MIC [21]: 16 µg/mL
6 | CCCCCCCCN(CCCCCCCC)C(=O)[C@@H](N)CC(C)C.Cl | > 1000 | 2 | 2 | 4 | Active | 4 | 4 | Active | 4 | 4 | 64 | 2 | 2 | 4 | Active | > 128 | 2 | Active | 4 | Active | MIC [21]: 4 µg/mL
7 | C[C@@H](O)[C@H]1C(=O)N2C(C(=O)O)=C(S[C@@H]3CN[C@H](C(=O)N(C)C)C3)[C@H](C)[C@H]12 [MEROPENEM] |  |  |  |  |  |  |  |  |  |  | < 0.125 |  |  |  |  |  |  |  |  |  | 
8 | CCCCCCN(CCCCCC)C(=O)[C@@H](N)CCCCN.Cl.Cl | 496 |  | 64 |  | Active |  |  | Active |  |  | 64 |  | 64 |  | Active | 64 |  | Active |  | Active | 
9 | CCN(CC)C(=O)[C@@H](N)CCCCN.Cl.Cl | > 1000 |  | > 128 |  | Active |  |  | Active |  |  | > 128 |  | > 128 |  | Active | > 128 |  | Active |  | Active | 
